Assay results taken from paper PMC7815202 (ChemMedChem, 2020).
Where “and” joins values, the source holds several entries; their conditions need not be identical. Equal values may be shown once. Read-outs that look alike come from different tables or passages of the source.

Assays:
bovine spleen ADA [1] = target: T1, bovine spleen ADA (Bos taurus, UniProt P56658); assay: Cuvette fluorescence assay of ADA; assay type: biochemical
T1 sequence (P56658 1-363): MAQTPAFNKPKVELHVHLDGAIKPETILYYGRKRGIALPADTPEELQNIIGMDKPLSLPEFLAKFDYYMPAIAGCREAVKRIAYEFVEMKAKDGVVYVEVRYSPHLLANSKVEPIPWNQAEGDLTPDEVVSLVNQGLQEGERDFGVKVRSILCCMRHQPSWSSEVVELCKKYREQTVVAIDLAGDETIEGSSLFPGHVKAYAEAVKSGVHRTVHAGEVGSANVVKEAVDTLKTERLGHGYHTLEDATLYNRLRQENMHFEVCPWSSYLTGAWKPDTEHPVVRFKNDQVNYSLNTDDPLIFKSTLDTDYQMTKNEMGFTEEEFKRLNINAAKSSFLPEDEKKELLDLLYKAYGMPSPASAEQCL
Outline: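 Bovine spleen ADA, diluted to 1.15 U mL⁻¹ in 50 mM phosphate buffer pH 7.4 and kept on ice. Test compound (final 1–1000 µM, 0.1 µM for one analogue; DMSO stocks) and tzA (1 mM DMSO stock) were stirred 1 min in buffer in a quartz cuvette at 25.0 °C. ADA was then added. Emission at 410 nm (excitation 322 nm) was read every 10 s for 20 min.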

bovine spleen ADA [2] = target: T1, bovine spleen ADA; assay: HTS plate-reader fluorescence assay of ADA; assay type: biochemical; conditions: 200 μM, initial MBP library screen, relative to negative control
ADA [3] = conditions: non-HTS assay format; ref 8e; cited from earlier work
ADA [4] = conditions: ref Cristalli et al. 1a; cited from earlier work
[5] = converted from IC50 by Cheng-Prusoff, three independent experiments
[6] = cuvette, 25 °C, three independent experiments

IC50 (bovine spleen ADA [1]) [µM] | Ki (bovine spleen ADA [1]) [µM] | Compound | Ki (bovine spleen ADA [1]; [5]) [µM] | IC50 (bovine spleen ADA [1]; [6]) [µM] | percent inhibition of ADA (bovine spleen ADA [2]) | further results
– | – | Oc1ccccc1-c1ncc[nH]1 [Compound 3, 2-imidazolyl phenol] | 77 ± 14 | 93 ± 17 | ~ 83% and 83% | –
– | – | Oc1ccccc1-c1ncco1 [Compound 4, 2-oxazolyl phenol] | 215 ± 12 | 260 ± 14 | 61% | –
194 ± 4 | 161 ± 3 | C[C@H]1CN=C(c2ccccc2O)O1 [Compound 6, (S)-2-(5-Methyl-4,5-dihydrooxazol-2-yl)phenol] | – | – | – | –
188 ± 10 | 156 ± 8 | C[C@@H]1CN=C(c2ccccc2O)O1 [Compound 7, (R)-2-(5-Methyl-4,5-dihydrooxazol-2-yl)phenol] | – | – | – | –
– | – | erythro-9-(2-hydroxy-3-nonyl) adenine [EHNA] | – | – | – | IC50 (ADA [3]): 0.023 ± 0.004 µM; Ki (ADA [3]): 0.019 ± 0.004 µM; Ki (ADA [4]): ~0.005 µM
